Measurements: ChEMBL document CHEMBL1123201, “7-(Trifluoromethyl)-4-aminoquinoline hypotensives: novel peripheral sympatholytics” (J Med Chem, 1986)
Values joined by “and” are separate entries in the source; they are usually repeats but may differ in a detail not shown here. Equal values may be shown once. Active and inactive are the calls of the source. The rule behind the calls is not given here.

Tests used:
Rattus norvegicus [1] = experiment: Compound was tested for hypotensive activity by measuring the average change in mean arterial blood pressure in mmHg after 24 hr at 0.5 mg/Kg oral dosing of a conscious rat; assay type: functional, Artery
Method in brief: (§1)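 Restrained (towel-wrapped, to raise sympathetic tone) conscious female Sprague-Dawley rats with chronic indwelling aortic cannulas exteriorized at the nape; blood pressure recorded directly by transducer before and 4 and 24 h after oral dosing. Compound suspended in carboxymethylcellulose vehicle, 10 mL/kg; doses 50 to 0.05 mg/kg. Two rats averaged per time point; average change ≥5 mmHg taken as significant (p < 0.05).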

Mus musculus [2] = organism: Mus musculus; experiment: Lowest dose of compound associated with clinical signs; NA is Not Acceptable.; assay type: functional, organism-based
Mus musculus [3] = organism: Mus musculus; experiment: Lowest dose of compound associated with unacceptable clinical signs.; assay type: functional
Rattus norvegicus [4] = experiment: Compound was tested for hypotensive activity by measuring the average change in mean arterial blood pressure in mmHg after 4 hr at 0.5 mg/Kg oral dosing of a conscious rat; assay type: functional, Artery; method in brief: as §1
[5] = Acute toxicity was determined in mice; assay type: organism-based; conditions: mouse, in vivo
Rattus norvegicus [6] = experiment: Compound was tested for hypotensive activity by measuring the average change in mean arterial blood pressure in mmHg after 24 hr at 50 mg/Kg oral dosing of a conscious rat; assay type: functional, Artery; method in brief: as §1
Rattus norvegicus [7] = experiment: Compound was tested for hypotensive activity by measuring the average change in mean arterial blood pressure in mmHg after 4 hr at 50 mg/Kg oral dosing of a conscious rat; assay type: functional, Artery; method in brief: as §1
Rattus norvegicus [8] = experiment: Hypotensive activity in conscious rat 4 hr after 5 mg/kg p.o. administration.; assay type: functional; conditions: route oral; method in brief: as §1
Rattus norvegicus [9] = experiment: Hypotensive activity in conscious rat 24 hr after 5 mg/kg p.o. administration.; assay type: functional; conditions: route oral; method in brief: as §1
Rattus norvegicus [10] = experiment: Compound was tested for hypotensive activity by measuring the average change in mean arterial blood pressure in mmHg at 3 mg/Kg oral dosing of a conscious rat; IA is Inactive; assay type: functional, organism-based; conditions: Artery; method in brief: as §1
Rattus norvegicus [11] = experiment: Compound was tested for hypotensive activity by measuring the average change in mean arterial blood pressure in mmHg after 4 hr at 10 mg/Kg oral dosing of a conscious rat; assay type: functional, Artery; method in brief: as §1
Rattus norvegicus [12] = experiment: Compound was tested for hypotensive activity by measuring the average change in mean arterial blood pressure in mmHg 24 hr after at 50 mg/Kg oral dosing of a conscious rat; assay type: functional, Artery; method in brief: as §1
Rattus norvegicus [13] = experiment: Compound was tested for hypotensive activity by measuring the average change in mean arterial blood pressure in mmHg at 4 hr after at 50 mg/Kg oral dosing of a conscious rat; assay type: functional, Artery; method in brief: as §1
Mus musculus [14] = organism: Mus musculus; experiment: Lowest dose of compound associated with clinical signs; assay type: functional
Rattus norvegicus [15] = experiment: Compound was tested for hypotensive activity by measuring the average change in mean arterial blood pressure in mmHg after 24 hr at 10 mg/Kg oral dosing of a conscious rat; assay type: functional, Artery; method in brief: as §1
Mus musculus [16] = organism: Mus musculus; experiment: Lowest dose of compound associated with clinical signs.; assay type: functional
Rattus norvegicus [17] = experiment: Compound was tested for hypotensive activity by measuring the average change in mean arterial blood pressure in mmHg after 24 hr at 0.1 mg/Kg oral dosing of a conscious rat; assay type: functional, Artery; method in brief: as §1
Rattus norvegicus [18] = experiment: Compound was tested for hypotensive activity by measuring the average change in mean arterial blood pressure in mmHg after 4 hr at 0.1 mg/Kg oral dosing of a conscious rat; assay type: functional, Artery; method in brief: as §1
Rattus norvegicus [19] = experiment: Compound was tested for hypotensive activity by measuring the average change in mean arterial blood pressure in mmHg after 24 hr at 150 mg/Kg oral dosing of a conscious rat; assay type: functional, Artery
Rattus norvegicus [20] = experiment: Compound was tested for hypotensive activity by measuring the average change in mean arterial blood pressure in mmHg after 4 hr at 150 mg/Kg oral dosing of a conscious rat; assay type: functional, Artery
Rattus norvegicus [21] = experiment: Compound was tested for hypotensive activity by measuring the average change in mean arterial blood pressure in mmHg after 24 hr at 1 mg/Kg oral dosing of a conscious rat; assay type: functional, Artery; method in brief: as §1
Rattus norvegicus [22] = experiment: Compound was tested for hypotensive activity by measuring the average change in mean arterial blood pressure in mmHg after 4 hr at 1 mg/Kg oral dosing of a conscious rat; assay type: functional, Artery; method in brief: as §1

Row | SMILES | Activity (Rattus norvegicus [1]) [mmHg] | Dose (Mus musculus [3]) [mg/kg] | Activity (Rattus norvegicus [4]) [mmHg] | LD50 [5] [mg/kg] | Activity (Rattus norvegicus [6]) [mmHg] | Activity (Rattus norvegicus [7]) [mmHg] | Activity (Rattus norvegicus [8]) [mmHg] | Activity (Rattus norvegicus [9]) [mmHg] | further results
1 | O=C(c1ccc(Nc2ccnc3cc(C(F)(F)F)ccc23)cc1)N1CCC(O)(c2ccc(Cl)cc2)CC1 | -22 | <100 | -19 | 237 | – | – | – | – | DOSE (Mus musculus [2]): Not acceptable
2 | O=C(c1ccc(Nc2ccnc3cc(C(F)(F)F)ccc23)cc1)N1CCN(c2[nH]cnc3ncnc2-3)CC1 | – | – | – | – | -3 | -4 | – | – | –
3 | CSc1nccc(N2CCN(C(=O)c3ccc(Nc4ccnc5cc(C(F)(F)F)ccc45)cc3)CC2)n1 | – | – | – | – | – | – | -8 | -16 | –
4 | Cc1cccc(C2=CCN(C(=O)c3ccc(Nc4ccnc5cc(C(F)(F)F)ccc45)cc3)CC2)c1 | – | – | – | – | – | – | -8 | -8 | –
5 | Cc1cc(N2CCN(C(=O)c3ccc(Nc4ccnc5cc(C(F)(F)F)ccc45)cc3)CC2)nc(N)n1 | – | – | – | – | -4 | -3 | – | – | –
6 | COc1ccccc1N1CCN(S(=O)(=O)c2ccc(Nc3ccnc4cc(C(F)(F)F)ccc34)cc2)CC1 | – | – | – | – | – | – | -1 | -14 | –
7 | O=C(c1ccc(Nc2ccnc3cc(C(F)(F)F)ccc23)cc1)N1CCNCC1 | – | 1000 | – | 1780 | – | – | – | – | Activity (Rattus norvegicus [10]): inactive; Activity (Rattus norvegicus [11]): -7 mmHg; Activity (Rattus norvegicus [12]): -22 mmHg; Activity (Rattus norvegicus [13]): -15 mmHg; Dose (Mus musculus [14]): 100 mg/kg; Activity (Rattus norvegicus [15]): -8 mmHg
8 | O=C(c1ccc(Nc2ccnc3cc(C(F)(F)F)ccc23)cc1)N1CC=C(c2ccc(Cl)cc2)CC1 | – | 316 | – | 1000 | – | – | -7 | -16 | Dose (Mus musculus [16]): <100 mg/kg; Activity (Rattus norvegicus [17]): -11 mmHg; Activity (Rattus norvegicus [18]): -3 mmHg
9 | COc1ccccc1N1CCN(C(=O)c2ccc(Nc3ccnc4cc(C(F)(F)F)ccc34)cc2)CC1 | – | – | – | – | -27 | -13 | – | – | –
10 | COc1ccc(N2CCN(Cc3ccc(Nc4ccnc5cc(C(F)(F)F)ccc45)cc3)CC2)cc1 | – | – | – | – | -1 | 1 | – | – | Activity (Rattus norvegicus [19]): -16 mmHg; Activity (Rattus norvegicus [20]): -5 mmHg
11 | COc1ccc(S(=O)(=O)N2CCN(C(=O)c3ccc(Nc4ccnc5cc(C(F)(F)F)ccc45)cc3)CC2)cc1 | – | – | – | – | – | – | -6 | -3 | –
12 | Cc1ccccc1N1CCN(S(=O)(=O)c2ccc(Nc3ccnc4cc(C(F)(F)F)ccc34)cc2)CC1 | 0 | – | -1 | – | – | – | -10 | -13 | –
13 | O=C(c1ccc(Nc2ccnc3cc(C(F)(F)F)ccc23)cc1)N1CCC(c2ccccc2)CC1 | – | – | – | – | -17 | -4 | – | – | –
14 | Fc1ccc(N2CCN(Cc3ccc(Nc4ccnc5cc(C(F)(F)F)ccc45)cc3)CC2)cc1 | – | – | – | – | -18 | -4 | – | – | Activity (Rattus norvegicus [8]; 5 mg/kg): -7 mmHg and -9 mmHg
15 | COc1ccc(C2=CCN(C(=O)c3ccc(Nc4ccnc5cc(C(F)(F)F)ccc45)cc3)CC2)cc1 | – | – | – | – | – | – | -6 | -2 | –
16 | COc1ccc(C2(O)CCN(C(=O)c3ccc(Nc4ccnc5cc(C(F)(F)F)ccc45)cc3)CC2)cc1 | – | – | – | – | – | – | -15 | -5 | –
17 | O=C(c1ccc(Nc2ccnc3cc(C(F)(F)F)ccc23)cc1)N1CCN(c2ccccn2)CC1 | -2 | 316 | 2 | 1400 | – | – | -10 | -13 | Dose (Mus musculus [16]): <100 mg/kg
18 | O=C(c1ccc(Nc2ccnc3cc(C(F)(F)F)ccc23)cc1)N1CCN(S(=O)(=O)c2ccc(Cl)cc2)CC1 | -15 | >3160 | -13 | > 3160 | – | – | -20 | -34 | Dose (Mus musculus [16]): <100 mg/kg
19 | COc1cc(N2CCN(C(=O)c3ccc(Nc4ccnc5cc(C(F)(F)F)ccc45)cc3)CC2)nc(OC)n1 | -12 | <100 | -2 | > 3160 | -29 | -13 | -10 | -24 | Dose (Mus musculus [16]): <100 mg/kg
20 | CN(C)S(=O)(=O)N1CCN(C(=O)c2ccc(Nc3ccnc4cc(C(F)(F)F)ccc34)cc2)CC1 | -2 | >3160 | -6 | > 3160 | – | – | -18 | -6 | Dose (Mus musculus [16]): 100 mg/kg
21 | Cc1ccc(S(=O)(=O)N2CCN(C(=O)c3ccc(Nc4ccnc5cc(C(F)(F)F)ccc45)cc3)CC2)cc1 | – | – | – | – | – | – | -42 | -25 | –
22 | COc1ccc(N2CCN(C(=O)c3ccc(Nc4ccnc5cc(C(F)(F)F)ccc45)cc3)CC2)cc1 | – | – | – | – | -18 | -19 | – | – | –
23 | Cc1cccc(C2(O)CCN(C(=O)c3ccc(Nc4ccnc5cc(C(F)(F)F)ccc45)cc3)CC2)c1 | -1 | – | -4 | – | – | – | -10 | -4 | –
24 | CS(=O)(=O)c1ccc(N2CCN(C(=O)c3ccc(Nc4ccnc5cc(C(F)(F)F)ccc45)cc3)CC2)cc1 | -5 | 1000 | -7 | 3160 | – | – | -10 | -16 | Dose (Mus musculus [16]): 316 mg/kg
25 | O=C(c1ccc(Nc2ccnc3cc(C(F)(F)F)ccc23)cc1)N1CCN(c2ccc(F)cc2)CC1 | – | – | – | – | – | – | -11 | -10 | Activity (Rattus norvegicus [21]): 1 mmHg; Activity (Rattus norvegicus [22]): -12 mmHg
26 | O=C(c1ccc(Nc2ccnc3cc(C(F)(F)F)ccc23)cc1)N1CCN(c2ccccc2)CC1 | – | – | – | – | -13 | 4 | – | – | –
